Results as given in article PMC8025739 (Journal of medicinal chemistry, 2019).

How the values were obtained:
[1] = Metabolic stability in swine intestinal; type: in vitro ADME; settings: swine intestinal (jejunum) homogenate, 20 μm, 37 °C, 1 h (Figure 1B)
[2] = In vitro plasma stability, mouse plasma; type: in vitro ADME; settings: prodrug 20 μm, 37 °C
[3] = Metabolic stability in swine liver homogenate; type: in vitro ADME; settings: 20 μm, 37 °C, 1 h (Figure 1A)
[4] = Negative control incubation without enzymes; type: physicochemical; settings: no enzyme, pH 6 buffer, 37 °C, 3 h
[5] = In vitro plasma stability, swine plasma; type: in vitro ADME; settings: prodrug 20 μm, 37 °C
P493B lymphoma cells = assay: Human tumor cell-to-plasma partitioning, P493B cells in human plasma; type: cell-based; settings: human plasma with P493B cells, 0.25-2 h (Figure 3A)
Method in brief: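 P493B lymphoma cells were grown in RPMI 1640 with L-glutamine, 10% FBS and 1% antibiotic/antimycotic at 37 °C and 5% CO2. Pelleted cells were resuspended in human plasma at 10 million cells/mL and preincubated 5 min at 37 °C. Test compound was incubated at 37 °C for 1 h, or for 0.25, 0.5, 1 and 2 h. Plasma and washed pellets were analysed for intact prodrug and DON by LC–MS/MS, with DON dabsyl-derivatised.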

[6] = In vitro plasma stability, human plasma; type: in vitro ADME; settings: prodrug 20 μm, 37 °C
[7] = Pharmacokinetics in EL4 tumor-bearing CES1-/- mice; type: in vivo, C57BL/6 CES1−/− mice
Method in brief: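 EL4 cells (1 × 10^6 in PBS) were implanted SC in the flank of male and female C57BL/6 CES1−/− mice (6–8 weeks). At about 400 mm3 tumour volume, a single 3.2 mg/kg SC dose was given in ethanol/Tween 80/saline (5:10:85). Plasma, jejunum and tumour were sampled at set times, n = 3 per time point. Analysis was LC–MS/MS with noncompartmental parameters, mean ± SEM.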

| SMILES | % remaining at 1 h in swine intestinal homogenate [1] | Plasma Stability (%Remaining at 1 h) Swine [5] | Plasma Stability (%Remaining at 1 h) Human [6] | further results |
| --- | --- | --- | --- | --- |
| CC(=O)NCCCC[C@H](NC(=O)OCC1c2ccccc2-c2ccccc21)C(=O)N[C@@H](CCC(=O)C=[N+]=[N-])C(=O)OC(C)C [Compound 3, Isopropyl 2-(2-((((9H-Fluoren-9-yl)methoxy)carbonyl)-amino)-6-acetamidohexanamido)-6-diazo-5-oxohexanoate] | instability | – | – | – |
| CCCCCCCCCCCCCCCC(=O)N[C@@H](CCCCNC(C)=O)C(=O)N[C@@H](CCC(=O)C=[N+]=[N-])C(=O)OC(C)C [Compound 4, Isopropyl 2-(6-Acetamido-2-palmitamidohexanamido)-6-diazo-5-oxohexanoate] | unstable | – | – | – |
| CC(=O)NCCCC[C@H](NC(=O)C12CC3CC(CC(C3)C1)C2)C(=O)N[C@@H](CCC(=O)C=[N+]=[N-])C(=O)OC(C)C [Compound 6, isopropyl 2-(6-acetamido-2-(adamantane-1-carboxamido)hexanamido)-6-diazo-5-oxohexanoate] | – | complete stability | complete stability | Plasma Stability (%Remaining at 1 h) Mouse [2]: instability; % remaining at 1 h in swine liver homogenate [3]: 100%; chemical stability in negative control without enzymes [4]: chemically stable; stability of intact prodrug in human plasma, time course (P493B lymphoma cells): stable over the 2 h incubation period; intact prodrug measured in tumor ([7]; EL4 tumor, SC 3.2 mg/kg): minimal; DON AUC in tumor after dosing of 6 ([7]; EL4 tumor, SC 3.2 mg/kg (1 mg/kg DON equivalent), AUC0–t): 5.1 nmol·h/g; DON AUC in jejunum (GI tissues) after dosing of 6 ([7]; jejunum, SC 3.2 mg/kg (1 mg/kg DON equivalent), AUC0–t): 0.45 nmol·h/g; intact prodrug levels in jejunum ([7]; jejunum, SC 3.2 mg/kg, below the limit of quantification): < 0.001 nmol/mL |
| CC(=O)NCCCC[C@H](NC(=O)[C@@H](N)Cc1c[nH]c2ccccc12)C(=O)N[C@@H](CCC(=O)C=[N+]=[N-])C(=O)OC(C)C [Compound 9, Isopropyl 2-(6-Acetamido-2-(2-amino-3-(1H-indol-3-yl)-propanamido)hexanamido)-6-diazo-5-oxohexanoate] | instability | unstable | unstable | – |
| CC(=O)NCCCC[C@H](NC(=O)[C@H](Cc1c[nH]c2ccccc12)NC(=O)C(C)(C)C)C(=O)N[C@@H](CCC(=O)C=[N+]=[N-])C(=O)OC(C)C [Compound 11, Isopropyl 2-(2-(3-(1H-Indol-3-yl)-2-pivalamidopropanamido)-6-acetamidohexanamido)-6-diazo-5-oxohexanoate] | instability | – | – | – |
| CC(=O)NCCCC[C@H](NC(=O)[C@@H]1Cc2ccccc2CN1)C(=O)N[C@@H](CCC(=O)C=[N+]=[N-])C(=O)OC(C)C [Compound 12, Isopropyl 2-(6-Acetamido-2-(1,2,3,4-tetrahydroisoquinoline-3-carboxamido)hexanamido)-6-diazo-5-oxohexanoate] | instability | – | – | – |
